Data as given in EPA's CvTdb concentration-time database.

What was measured:
human [1] = experiment: concentration in blood after dosing
In short: (§1)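 A PubMed search, classifier screening and manual review identified published in vivo toxicokinetic studies, which together with two structured collections supplied concentration-versus-time and amount-versus-time points. Points were mostly digitised from plot screenshots with WebPlotDigitizer, otherwise copied from tables. Dose, route, subject details and medium were hand-curated from each paper, and sampling and analytical methods are those of the sources, often unreported.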

rabbit = experiment: concentration in blood after dosing; conditions: dosed: hexachlorocyclohexane, 25 mg/kg, oral, female
In short: as §1

human [2] = experiment: concentration in expired air after dosing; conditions: dosed: methyl tert-butyl ether, 15 mg, oral, male
In short: as §1

human [3] = experiment: concentration in blood after dosing; negative times count back from the end of exposure; conditions: inhalation
In short: as §1

rat = experiment: concentration in blood after dosing; conditions: dosed: methylene chloride, male
frog = experiment: concentration in embryo medium after dosing; conditions: dosed: musk moskene, 400 ug/L embryo medium, dermal, duration: 10 days, xenopus laevis
In short: as §1

human [4] = experiment: concentration in urine after dosing; conditions: dosed: benzene, 30 mg/m^3, inhalation, duration: 4 hr, male
In short: as §1

human [5] = experiment: concentration in urine after dosing; conditions: dosed: benzene, 30 mg/m^3, inhalation, duration: 4 hr, male; remark: listed apart in the source
In short: as §1

human [6] = experiment: concentration in urine after dosing; negative times count back from the end of exposure; conditions: dosed: benzene, 30 mg/m^3, inhalation, duration: 4 hr, male
In short: as §1

CCOC(C)(C)C [ethyl tert-butyl ether]
concentration in blood [µM], human [1], dosed: ethyl tert-butyl ether, inhalation, duration: 4 hr
Conditions	2.045 h	4.023 h	4.057 h	6.068 h	7.977 h	9.972 h	11.98 h	23.9 h	61 s	184 s
4.5 ppm	0.371	0.117	–	–	–	–	–	–	1.32	–
40.6 ppm	3.35	–	1.94	1.75	0.941	1.1	0.762	0.171	–	12

ClC1C(Cl)C(Cl)C(Cl)C(Cl)C1Cl (configuration not stated) [hexachlorocyclohexane]
rabbit
Conditions	concentration in blood [ng/mL]
168 h	9220
336 h	12300
504 h	18400
672 h	24600
840 h	33800
1008 h	39900
1176 h	46100
1344 h	52200
1512 h	58400
1680 h	64500
1848 h	70700
2016 h	86000

COC(C)(C)C [methyl tert-butyl ether]
dosed: methyl tert-butyl ether
Conditions	concentration in blood [µM]
human [1], 0.01 h, 38.7 ppm, inhalation, duration: 4 hr	6.65
human [1], 2 h, 4.5 ppm, inhalation, duration: 4 hr	0.643
human [1], 2.004 h, 38.7 ppm, inhalation, duration: 4 hr	2.1
human [1], 3.94 h, 4.5 ppm, inhalation, duration: 4 hr	0.354
human [1], 3.996 h, 38.7 ppm, inhalation, duration: 4 hr	1.02
human [1], 6.01 h, 4.5 ppm, inhalation, duration: 4 hr	0.174
human [1], 6.012 h, 38.7 ppm, inhalation, duration: 4 hr	0.606
human [1], 7.951 h, 4.5 ppm, inhalation, duration: 4 hr	0.084
human [1], 8.029 h, 38.7 ppm, inhalation, duration: 4 hr	0.395
human [1], 10.04 h, 38.7 ppm, inhalation, duration: 4 hr	0.328
human [1], 12.06 h, 38.7 ppm, inhalation, duration: 4 hr	0.253
human [1], 22 s, 4.5 ppm, inhalation, duration: 4 hr	1.93
human [3], 0.2914 h, 25 ppm, duration: 4 hr, male	7.86
human [3], 0.5342 h, 25 ppm, duration: 4 hr, male	6.55
human [3], 0.9123 h, 25 ppm, duration: 4 hr, male	5.51
human [3], 2.155 h, 25 ppm, duration: 4 hr, male	3.31
human [3], 6.883 h, 25 ppm, duration: 4 hr, male	0.651
human [3], 20.1 h, 25 ppm, duration: 4 hr, male	0.04

human [1], dosed: methyl tert-butyl ether, oral
Conditions	concentration in blood [µM]
0.9725 h, 5 mg	0.0994
1.015 h, 15 mg	0.685
1.991 h, 5 mg	0.0411
2.004 h, 15 mg	0.276
2.918 h, 15 mg	0.108
2.982 h, 5 mg	0.0272
3.947 h, 5 mg	0.0187
4.008 h, 15 mg	0.082
5.952 h, 5 mg	0.0131
5.987 h, 15 mg	0.0471
7.932 h, 5 mg	0.0117
7.966 h, 15 mg	0.0264
9.937 h, 5 mg	0.0101
9.945 h, 15 mg	0.0233
12 h, 15 mg	0.013
12.02 h, 5 mg	0.00899

human [2]
Conditions	concentration in expired air [µM]
0.1656 h	0.077
0.3208 h	0.077
0.5071 h	0.05141
0.6649 h	0.03325
0.8305 h	0.02815
0.9935 h	0.02117
1.508 h	0.01295
1.995 h	0.009141
2.999 h	0.00625
3.99 h	0.002876
4.996 h	0.002574
5.99 h	0.00141

human [3], dosed: methyl tert-butyl ether, 25 ppm, duration: 4 hr, male, during exposure
Conditions	concentration in blood [µM]
-4 h	0.117
-3.335 h	6.64
-2.225 h	7.88
-1.277 h	9.78
-0.1674 h	10.6

ClCCl [methylene chloride]
Conditions	concentration in blood [ng/mL]
human [3], 1.928 h, dosed: methylene chloride, 350 ppm, duration: 6 hr	899
human [3], 2.051 h, dosed: methylene chloride, 100 ppm, duration: 6 hr	155
human [3], 5.959 h, dosed: methylene chloride, 100 ppm, duration: 6 hr	62.4
human [3], 6.02 h, dosed: methylene chloride, 350 ppm, duration: 6 hr	342
human [3], 16.03 h, dosed: methylene chloride, 100 ppm, duration: 6 hr	12
human [3], 16.07 h, dosed: methylene chloride, 350 ppm, duration: 6 hr	77.4
human [3], 23.99 h, dosed: methylene chloride, 350 ppm, duration: 6 hr	36
human [3], 276 s, dosed: methylene chloride, 350 ppm, duration: 6 hr	5760
rat, 0.1027 h, 125 mg/kg, oral, Wistar	114000
rat, 0.1096 h, 125 mg/kg, oral, Wistar	35700
rat, 0.1406 h, 125 mg/kg, oral, Wistar	101000
rat, 0.1438 h, 125 mg/kg, oral, Wistar	37300
rat, 0.1715 h, 125 mg/kg, oral, Wistar	96200
rat, 0.1781 h, 125 mg/kg, oral, Wistar	38700
rat, 0.2228 h, 125 mg/kg, oral, Wistar	93900
rat, 0.2329 h, 125 mg/kg, oral, Wistar	39900
rat, 0.2708 h, 125 mg/kg, oral, Wistar	88100
rat, 0.2808 h, 125 mg/kg, oral, Wistar	41000
rat, 0.3223 h, 125 mg/kg, oral, Wistar	79600
rat, 0.3356 h, 125 mg/kg, oral, Wistar	39800
rat, 0.3704 h, 125 mg/kg, oral, Wistar	71100
rat, 0.3836 h, 125 mg/kg, oral, Wistar	38300
rat, 0.4252 h, 125 mg/kg, oral, Wistar	65400
rat, 0.4315 h, 125 mg/kg, oral, Wistar	34600
rat, 0.5041 h, 125 mg/kg, oral, Wistar	57100
rat, 0.5205 h, 125 mg/kg, oral, Wistar	36100
rat, 0.7539 h, 125 mg/kg, oral, Wistar	41600
rat, 0.7671 h, 125 mg/kg, oral, Wistar	27600
rat, 1.007 h, 125 mg/kg, oral, Wistar	31400
rat, 1.014 h, 125 mg/kg, oral, Wistar	24000
rat, 1.5 h, 125 mg/kg, oral, Wistar	16900
rat, 1.514 h, 125 mg/kg, oral, Wistar	14900
rat, 2.002 h, 125 mg/kg, oral, Wistar	8750
rat, 2.014 h, 125 mg/kg, oral, Wistar	9350
rat, 2.498 h, 125 mg/kg, oral, Wistar	3470
rat, 2.514 h, 125 mg/kg, oral, Wistar	11300
rat, 3.014 h, 125 mg/kg, oral, Wistar	9840
rat, 3.507 h, 125 mg/kg, oral, Wistar	6900
rat, 4.007 h, 125 mg/kg, oral, Wistar	5980
rat, 4.507 h, 125 mg/kg, oral, Wistar	4860
rat, 5 h, 125 mg/kg, oral, Wistar	1820
rat, 129 s, 125 mg/kg, oral, Wistar	59800
rat, 173 s, 125 mg/kg, oral, Wistar	15700
rat, 247 s, 125 mg/kg, oral, Wistar	29800
rat, 248 s, 125 mg/kg, oral, Wistar	101000

Conditions	concentration in blood [ng/mL]
human [3], -2.858 h, dosed: methylene chloride, 350 ppm, duration: 6 hr, during exposure	5830
human [3], -2.95 h, dosed: methylene chloride, 100 ppm, duration: 6 hr, during exposure	1090
human [3], -58 s, dosed: methylene chloride, 100 ppm, duration: 6 hr, during exposure	1020
rat, 0.5086 h, 100000 ppm, dermal, duration: 4 hr, Fischer-344	57300
rat, 0.5196 h, 60000 ppm, dermal, duration: 4 hr, Fischer-344	29800
rat, 0.5257 h, 30000 ppm, dermal, duration: 4 hr, Fischer-344	11300
rat, 1.007 h, 100000 ppm, dermal, duration: 4 hr, Fischer-344	67300
rat, 1.008 h, 60000 ppm, dermal, duration: 4 hr, Fischer-344	45900
rat, 1.013 h, 30000 ppm, dermal, duration: 4 hr, Fischer-344	21100
rat, 1.988 h, 100000 ppm, dermal, duration: 4 hr, Fischer-344	79800
rat, 1.99 h, 60000 ppm, dermal, duration: 4 hr, Fischer-344	43400
rat, 1.996 h, 30000 ppm, dermal, duration: 4 hr, Fischer-344	30000
rat, 2.977 h, 100000 ppm, dermal, duration: 4 hr, Fischer-344	97700
rat, 2.987 h, 60000 ppm, dermal, duration: 4 hr, Fischer-344	44700
rat, 2.989 h, 30000 ppm, dermal, duration: 4 hr, Fischer-344	29800
rat, 3.973 h, 100000 ppm, dermal, duration: 4 hr, Fischer-344	98100
rat, 3.974 h, 60000 ppm, dermal, duration: 4 hr, Fischer-344	52200
rat, 3.978 h, 30000 ppm, dermal, duration: 4 hr, Fischer-344	23600

Cc1c([N+](=O)[O-])cc2c(c1[N+](=O)[O-])C(C)(C)CC2(C)C [musk moskene]
frog
Conditions	concentration in embryo medium [ng/mL]
0.1638 h	353
0.2136 h	293
0.2621 h	670
95.89 h	46.5
168.63 h	226
240 h	175
240.21 h	290
240.24 h	222

Oc1ccccc1 [phenol]
Conditions	concentration in urine [µM]
human [4], 0 h	61.4
human [4], 2 h	82.2
human [4], 4 h	186
human [4], 5.939 h	193
human [4], 8 h	143
human [4], 10 h	129
human [4], 12.06 h	109
human [4], 14.36 h	102
human [4], 15.52 h	80.2
human [4], 23.33 h	176
human [4], 26.24 h	68.4
human [4], 37.03 h	45.6
human [4], 38.55 h	45
human [4], 46.55 h	87.7
human [4], 47.52 h	141
human [4], 52 h	95.1
human [5], 0 h	72.9
human [5], 2 h	113
human [5], 4 h	226
human [5], 6 h	207
human [5], 8 h	143
human [5], 10 h	180
human [5], 12.06 h	144
human [5], 14 h	87.1
human [5], 20.36 h	70.2
human [5], 24.06 h	112
human [5], 27.03 h	80.5
human [5], 32 h	82.7
human [5], 38.06 h	73.4
human [5], 42.55 h	45.5
human [5], 47.58 h	65.6
human [5], 52.48 h	50.5
human [6], 0 h	314
human [6], 1.939 h	244
human [6], 4 h	187
human [6], 6.061 h	200
human [6], 8 h	99.3
human [6], 10.06 h	114
human [6], 18 h	121
human [6], 24.55 h	51
human [6], 30 h	39.3
human [6], 34.12 h	38
human [6], 42.3 h	38.5
human [6], 50.48 h	52.2

human [6], during exposure
Conditions	concentration in urine [µM]
-4 h	23.7
-2.061 h	124

CC(C)(C)O [tert-butanol]
human [3], dosed: methyl tert-butyl ether, 25 ppm, duration: 4 hr, male
Conditions	concentration in blood [µM]
0.1966 h	14.8
0.4673 h	15.1
0.8191 h	15.4
2.091 h	14.8
6.879 h	11.6
20.02 h	4.27

human [3], dosed: methyl tert-butyl ether, 25 ppm, duration: 4 hr, male, during exposure
Conditions	concentration in blood [µM]
-3.999 h	0.0102
-3.435 h	3.36
-2.296 h	6.17
-1.076 h	10.4
-0.2367 h	13.1
